A selection: hits, their analogues and other compounds. The true share with any hit is near 3.8%.
KCNK3 inh – human KCNK3 channel inhibition, primary screen | O14649 | CHO-KCNK3 thallium flux, FluxOR fluorescence; hits give low values | B-score at 10 µM | hit rate 0.84% among 340,000 | AID 602410;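 active = B-score under library mean minus 4 SD, starting fluorescence ratio at most library mean plus 5 SD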;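 also: more negative B-score means stronger inhibition of thallium flux through KCNK3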
hERG protect – hERG (human) protection from proarrhythmic block; CHO-hERG, FluxOR thallium flux, dofetilide IC70 present; activation (rescue from dofetilide block), less the hit threshold, % at 10 µM; AID 1511; hit rate 0.51% among 310,000; Q12809;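 active = activation above the mean of controls blocked by dofetilide plus 5 SD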;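 also: thallium influx through hERG after potassium depolarization seen as dye fluorescence rise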
KCNQ1 act – potentiators or activators of human KCNQ1 potassium channel | CHO-K1 KCNQ1, thallium flux FluxOR fluorescence; hits give high values | B-score at 10 µM | hit rate 0.35% among 310,000 | AID 2648;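 active = fluorescence ratio B-score, a plate-corrected score, at least three library SD, with initial intensity B-score within 5 SD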
Target sequence (P51787 whole entry, looked up): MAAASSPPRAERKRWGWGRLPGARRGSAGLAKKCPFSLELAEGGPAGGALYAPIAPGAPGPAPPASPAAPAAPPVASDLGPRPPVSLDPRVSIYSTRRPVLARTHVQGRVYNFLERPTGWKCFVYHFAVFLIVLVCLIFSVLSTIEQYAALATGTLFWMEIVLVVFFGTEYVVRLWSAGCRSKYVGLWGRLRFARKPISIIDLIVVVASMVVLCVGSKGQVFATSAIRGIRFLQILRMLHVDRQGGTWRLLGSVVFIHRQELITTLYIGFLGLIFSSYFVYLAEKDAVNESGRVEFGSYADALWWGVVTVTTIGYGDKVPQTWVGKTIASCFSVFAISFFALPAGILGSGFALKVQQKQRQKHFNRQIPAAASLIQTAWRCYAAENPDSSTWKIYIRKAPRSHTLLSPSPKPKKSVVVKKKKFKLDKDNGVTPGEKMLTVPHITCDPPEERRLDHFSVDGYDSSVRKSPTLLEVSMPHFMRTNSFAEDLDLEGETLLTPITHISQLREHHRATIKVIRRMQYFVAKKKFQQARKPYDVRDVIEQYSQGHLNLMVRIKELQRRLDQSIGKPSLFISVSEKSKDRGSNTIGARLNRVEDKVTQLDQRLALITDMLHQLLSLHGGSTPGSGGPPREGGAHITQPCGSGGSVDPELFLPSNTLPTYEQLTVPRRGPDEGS
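System: CHO-K1 cells stably expressing KCNQ1 / Medium: assay buffer for compound exposure, DMSO matched across wells / Reagent: thallium- and potassium-containing depolarizing buffer / Compound: one concentration, matched DMSO / Incubation: 20 min compound pretreatment at room temperature / Measured by: kinetic FluxOR fluorescence, 10 s baseline plus 110 s post-stimulus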
Kir21 inh – blocks the mouse Kir2.1 inward-rectifier potassium channel | P35561 | HEK293-Kir2.1, FluxOR thallium flux fluorescence; hits give low values | B-score at 10 µM | hit rate 0.85% among 310,000 | AID 1672;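 active = fluorescence ratio B-score at or below minus 3 SD of library scores, with starting-brightness B-score within 2 SD, cut at about -4.2 in these data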;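 also: channel flux triggered by added potassium and thallium sulfate stimulus; B-score of peak minus minimum fluorescence over baseline after thallium stimulus; more negative B-score means stronger Kir2.1 block with less thallium influx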
KCNQ1 block – inhibitors of human KCNQ1 potassium channel | CHO-K1 KCNQ1, FluxOR thallium flux fluorescence; hits give high values | B-score at 10 µM | hit rate 1.3% among 310,000 | AID 2642;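 active = compounds whose thallium flux B-score, printed positive for inhibition, exceeds three library SD while starting fluorescence stays within three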;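 also: channel opened by potassium depolarization with thallium stimulus after 20 min compound exposure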
KCNK9 inh – human KCNK9 channel inhibition; Q9NPC2; HEK293 KCNK9, FluxOR thallium flux fluorescence; hits give low values; B-score at 10 µM; hit rate 1.2% among 310,000; AID 488922;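 active = ratio B-score over 3 SD below the library mean, with starting fluorescence within 5 SD of its mean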;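 also: negative B-score means less thallium flux so channel inhibition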
KCNK9 block conf – human KCNK9 inhibitor confirmation. shares compounds with KCNK9 inh. HEK293 KCNK9 cells, FluxOR thallium flux fluorescence. inhibition, % at 10 µM. hit rate 43% among 4,900;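 active = thallium signal inhibited by more than 5 SD of the compound-free buffer control wells, on both duplicate plates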;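 also: 0% = assay buffer control wells without compound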
Kir21 sel – mouse Kir2.1 off-target activity of KCNK9 modulators; Kir2.1 cells, FluxOR thallium flux fluorescence; hit rate 4% among 4,900; inhibition, % at 10 µM; AID 492993; shares compounds with KCNK9 inh;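 active = thallium signal drop more than 5 SD beyond the mean of the no-compound control wells, seen in both duplicate plates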;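 also: signal is fluorescence rise after thallium addition divided by baseline fluorescence; plate controls were assay buffer only for no effect and full block by chlorpromazine control for full effect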
KCNK9 uninduced – second check of KCNK9 modulator effects in non-induced HEK293 cells; FluxOR thallium flux; AID 492997; hit rate 40% among 4,900; inhibition, % at 10 µM; shares compounds with KCNK9 inh;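 active = thallium signal drop beyond 5 SD of the untreated control mean, on both duplicate plates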;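 also: plate controls were buffer only IC0 wells for no effect and SID17386958 at its maximal inhibitory level for full effect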
Numbers without * were called inactive; i = inactive; · = no result given.

SMILES | KCNK3 inh | hERG protect | KCNQ1 act | Kir21 inh | KCNQ1 block | KCNK9 inh | KCNK9 block conf | Kir21 sel | KCNK9 uninduced
O=c1[nH]cnc2c1c(-c1ccccc1)cn2-c1cccc(Cl)c1 | i | -3.5 | i | 2.01 | i | -12.7* | 51.5%* | i | i
CC1S/C(=N/N=C/c2ccco2)N(Cc2ccccc2)C1=O (configuration not stated) | i | -5.9 | i | 0.02 | i | i | · | · | ·
O=C1NN(c2ccccc2)C(=O)/C1=C/c1ccc(Sc2cccc3ccccc23)o1 | i | -10.5 | i | -0.02 | i | i | i | i | i
Cc1ccc(SCC2(O)CCN(S(=O)(=O)c3ccc(Cl)cc3)CC2)cc1 | i | -10.0 | 80* | -1.05 | i | i | i | i | i
CCOc1ccc(Nc2ccnc3cc(Cl)ccc23)cc1 | i | -16.6 | i | 0.53 | i | i | · | · | ·
O=C(NCCNc1ccc([N+](=O)[O-])cc1C(F)(F)F)c1ccccc1F | i | -6.2 | i | -1.27 | i | i | i | i | i
Cc1nn(-c2ccccc2)c(C)c1/C=N/Nc1nc2ccccc2[nH]1 | i | -21.5 | i | -1.16 | i | i | · | · | ·
COc1ccc(OC)c(CCNC(=O)c2ccc3c(c2)N(Cc2ccc(F)cc2)CCS3)c1 | -10* | -10.8 | i | 0.59 | 7* | -11.4* | 69.0%* | i | 32.5%*
CCOc1ccc(NC(C)c2cc(Cl)ccc2O)cc1 (configuration not stated) | i | -4.6 | i | 0.66 | i | i | · | · | ·
CC1CCC(C(C)C)C(OC(=O)C[n+]2cc(-c3ccc(Cl)cc3)n3c2CCC3)C1 (configuration not stated) | i | -22.1 | i | -1.85 | i | -12.7* | 47.5%* | 43.5%* | i
Cc1ccccc1Nc1nc(N)nc(CCl)n1 | i | -3.0 | i | -1.79 | i | i | · | · | ·
Cc1nn(C)cc1/C=N\NC(=O)c1ccc2c(c1)c(C)c(C)n2Cc1ccccc1 | i | 1.3 | i | 0.9 | i | -18.8* | 64.0%* | i | 39.5%*
O=C(CSc1ccc(Cl)cc1)N1CCN(c2ncc(C(F)(F)F)cc2Cl)CC1 | i | -5.9 | i | 0.6 | i | i | i | i | i
COc1cccc(C(=O)NCCNC(=O)c2ccccn2)c1 | i | -3.1 | i | 0.87 | i | i | · | · | ·
Cc1ccc(/C=N/NC(=O)CSc2nc3ccccc3n2Cc2ccc(Cl)cc2)o1 | i | -11.4 | i | 1.44 | i | -21.2* | 62.5%* | i | 50.5%*
CC(C)c1ccc(S(=O)(=O)/N=C2\C=C(NS(=O)(=O)c3ccccc3)C(=O)c3ccccc32)cc1 | i | -27.1 | i | -3.03 | 18* | -9.37* | 32.0%* | i | 32.5%*
COc1cccc(-c2nn(-c3ccccc3)cc2C(=O)O)c1 | i | -6.4 | i | -0.28 | i | i | · | · | ·
CCOc1ccc(C(=O)Oc2ccc(NC(C)=O)cc2)cc1 | · | -8.7 | i | 0.09 | i | i | · | · | ·
Cc1ccc(C)c(S(=O)(=O)NCC(c2ccco2)N2CCc3ccccc3C2)c1 (configuration not stated) | i | -7.7 | i | -0.23 | i | -10.7* | 48.0%* | i | 41.0%*
CCn1c(SCC#N)nc2c(c1=O)C1(CCCC1)Cc1ccccc1-2 | i | -7.4 | i | -3.03 | i | -11.5* | 47.0%* | i | i
COc1ccc(C2c3cc(OC)c(OC)cc3CCN2C(=O)c2cccc([N+](=O)[O-])c2)cc1OC (configuration not stated) | i | -4.5 | i | -0.26 | i | i | · | · | ·
